system: Nucleic Acid; experiment: Incorporation of compound into DNA of human and mammalian cells, by replacing thymidine; type: functional

| Structure (SMILES) | Replacement |
| --- | --- |
| O=c1[nH]c(=O)n([C@H]2C[C@H](O)[C@@H](CO)O2)cc1Br [BROXURIDINE] | 43% |

organism: Mus musculus; experiment: Inhibition constant for influx competition with [6-3H]thymidine in mouse erythrocytes; type: functional
In short: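 Freshly harvested mouse erythrocytes were exposed to various concentrations of test nucleoside and [6-3H]thymidine, and zero-trans thymidine influx was measured. Extracellular [6-3H]thymidine was measured over time by liquid scintillation counting of aliquots. The Ki for competition at the nucleoside transporter was derived by previously described methods.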

| Structure (SMILES) | Ki |
| --- | --- |
| O=c1ccn([C@@H]2O[C@H](CO)[C@@H](O)[C@H]2F)c(=O)[nH]1 | 120 µM |
| O=c1ccn([C@H]2C[C@H](O)[C@@H](CO)O2)c(=O)[nH]1 [DEOXYURIDINE] | 130 µM |
| O=c1[nH]c(=O)n([C@H]2C[C@H](O)[C@@H](CO)O2)cc1Br [BROXURIDINE] | 140 µM |
| O=c1[nH]c(=O)n([C@H]2C[C@H](O)[C@@H](CO)O2)cc1I [IDOXURIDINE] | 210 µM |
| Cc1cn([C@H]2C[C@H](O)[C@@H](CO)O2)c(=O)[nH]c1=O [DOXRIBTIMINE] | 80 µM |

— ChEMBL document CHEMBL1124493, “Synthesis and tumor uptake of 5-82Br- and 5-131I-labeled 5-halo-1-(2-fluoro-2-deoxy-beta-D-ribofuranosyl)uracils” (J Med Chem, 1989)
